The values below come from ChEMBL document CHEMBL1124700, “1,4-Dihydronaphthoquinones, hydroindoloquinones, benzofurans, and benzothiophenes as inhibitors of 5-lipoxygenase. Synthesis and structure-activity studies” (J Med Chem, 1990).

Each structure is given as a SMILES string.

The species named for assay [1] is Rattus norvegicus. The assay can be described thus: Ex vivo inhibition of LTB4 production was determined. It counts as functional, organism-based. An outline of the steps:
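Male Sprague-Dawley rats (225–275 g), fasted 18 h, given 50 mg/kg orally in 1.0 mL solution; controls received 1.0 mL vehicle; five rats per compound. Heparinized vena cava blood taken 2 h post-dose under anesthesia; 1.0 mL stimulated with A23187 (30 μM) 30 min at 37 °C. Plasma LTB4 by radioimmunoassay; percent inhibition from group mean vs control mean; Wilcoxon rank sum statistics.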

The species named for assay [2] is Rattus norvegicus. Nature of the assay: In vitro inhibition of LTC4/D4 (leukotriene) production in rat peritoneal mononuclear cells. The format is functional, cell-based. An outline of the steps:
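Rat peritoneal mononuclear cells challenged with calcium ionophore A23187 in presence of cysteine. Initial screen at 10 μg/mL, duplicate determinations, expressed as percent of control. IC50 from follow-up testing, interpolated from log dose–response plot. LTC4/D4 measured by guinea pig ileum bioassay (atropinized, mepyramine-treated) or, later, LTC4-selective radioimmunoassay.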

For assay [3], the target named is T1, Polyunsaturated fatty acid 5-lipoxygenase (Rattus norvegicus) (UniProt P12527).
T1 sequence (whole entry): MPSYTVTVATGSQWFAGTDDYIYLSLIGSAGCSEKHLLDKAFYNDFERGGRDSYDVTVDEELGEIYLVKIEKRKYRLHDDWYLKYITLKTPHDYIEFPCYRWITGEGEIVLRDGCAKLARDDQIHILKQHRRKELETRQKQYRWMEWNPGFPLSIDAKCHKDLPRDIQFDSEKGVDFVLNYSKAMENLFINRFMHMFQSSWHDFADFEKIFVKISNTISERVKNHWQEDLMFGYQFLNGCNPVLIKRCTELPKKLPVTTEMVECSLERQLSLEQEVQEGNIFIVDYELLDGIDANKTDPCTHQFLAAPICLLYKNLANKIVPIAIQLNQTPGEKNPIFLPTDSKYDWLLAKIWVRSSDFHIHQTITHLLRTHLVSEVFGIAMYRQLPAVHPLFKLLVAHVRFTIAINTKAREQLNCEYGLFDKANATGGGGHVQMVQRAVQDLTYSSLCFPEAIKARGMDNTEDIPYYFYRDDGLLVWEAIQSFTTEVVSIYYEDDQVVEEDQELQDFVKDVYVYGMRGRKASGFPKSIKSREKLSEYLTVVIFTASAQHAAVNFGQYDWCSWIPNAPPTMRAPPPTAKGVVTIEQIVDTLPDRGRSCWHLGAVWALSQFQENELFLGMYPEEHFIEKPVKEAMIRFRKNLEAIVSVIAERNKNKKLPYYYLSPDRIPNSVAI
Nature of the assay: Ex vivo inhibition of LTB4 production in rat blood following 50 mg/kg p.o. It counts as functional, organism-based. Also on record: dose 50 mg/kg. The conditions noted are these: at 50 mg/kg. An outline of the steps: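 Male Sprague-Dawley rats (225–275 g), fasted 18 h, given test compound orally at 50 mg/kg; controls got vehicle; five rats per compound. At 2 h, anesthetized; heparinized blood from vena cava. Blood (1.0 mL) stimulated with A23187 (30 μM), 30 min, 37 °C; plasma LTB4 by radioimmunoassay. Percent inhibition from mean treated vs mean control; Wilcoxon rank sum.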

Where [4] appears, read: Rattus norvegicus, read-out: IC50.

In general, IC50 refers to the concentration at which inhibition is half-maximal. For orientation: inhibition means the drop in the measured response relative to a control, in per cent.

Take `O=C1C=CC(=O)c2ccccc21`: in the assay filed under Rattus norvegicus [1], the IC50 is < 20000 nM. As for `CCCCc1c(CC)c(OC(C)=O)c2ccccc2c1OC`, the IC50 in the assay filed under Rattus norvegicus [2] (setting [4]) worked out at 1130 nM. For the compound `CCCCc1cc(OC)c2c(C)c(C)c(C)c(C)c2c1OC(C)=O`, the inhibition in assay [3] worked out at 41.2%. Moreover, the IC50 in the assay filed under Rattus norvegicus [2] (setting [4]) amounted to 44000 nM. For `CCCCc1ccc2c(OC(C)=O)c(CC)c(CC)c(OC)c2c1` the same measures were 17% and 940 nM.

Regarding `CCCCCc1c(C(=O)OCC)c(OC(C)=O)c2ccccc2c1OC`, the IC50 in the assay filed under Rattus norvegicus [2] (setting [4]) was 8920 nM. Still for that read-out and setting: under `CCCCc1cc(OC)c2ccccc2c1OC` stands 40900 nM; under `COc1c(-c2ccccc2)c(-c2ccccc2)c(OC(C)=O)c2ccccc12`, 11000 nM. Consider `COc1c(-c2ccccc2)c(-c2ccccc2)c(OC(C)=O)c2ccn(C)c12`, for which, in the assay listed under Rattus norvegicus [2], the IC50 result is recorded as “Not Active”. As to `COc1cc(-c2ccccc2)c(OC(C)=O)c2ccn(C)c12`, the IC50 in the assay listed under Rattus norvegicus [2] (setting [4]) came out at 3860 nM. In the case of `CCOC(=O)c1c(-c2ccccc2)c(OC(C)=O)c2ccccc2c1OC`, the IC50 in the assay listed under Rattus norvegicus [2] (setting [4]) was 5810 nM. The same measure, in the same setting: under `CCOC(=O)c1c(CC)c(OC)c2ccccc2c1OC(C)=O` stands 3760 nM. For the compound `CCCCc1cc(OC)c2c(C)cc(C)c(C)c2c1OC(C)=O`, the inhibition in assay [3] is 35.4%. Besides, in the assay filed under Rattus norvegicus [2] (setting [4]), the IC50 turned out to be 11900 nM. Take `CCCCc1cc(OC)c2c(OC)cccc2c1OC(C)=O`: the inhibition in assay [3] worked out at 17.5%. Moreover, in the assay filed under Rattus norvegicus [2] (setting [4]), the IC50 came to 260 nM.

Regarding `CCc1c(CC)c(OC(C)=O)c2c(C)ccc(C)c2c1OC`, the inhibition in assay [3] turned out to be 50.6%. Further, in the assay filed under Rattus norvegicus [2] (setting [4]), the IC50 was found to be 13000 nM. Regarding `C=Cc1c(OCC)c(OC)c2ccccc2c1OC`, the IC50 entry in the assay listed under Rattus norvegicus [2] was “Not Active”.

With `CCCCc1cccc2c(OC)c(CC)c(CC)c(OC(C)=O)c12`, the inhibition in assay [3] came out at 30.5%. For the same compound, the half-maximal inhibitory concentration (IC50) in the assay filed under Rattus norvegicus [2] (setting [4]) came out at 14100 nM. On to `CCCCC1=CC(=O)c2ccccc2C1=O`, for which, in the assay listed under Rattus norvegicus [2] (setting [4]), the IC50 was determined as 2240 nM. On the same count and under the same terms, then `CCCCc1cc(OC)c2occc2c1O`, with 11900 nM; and `CCc1c(CC)c(OC)c2c(OC)cccc2c1OC(C)=O`, with 890 nM. As to `CCCCc1cc(OC)c2c(C)ccc(C)c2c1OC(C)=O`, the inhibition in assay [3] was 19.1%. Besides, the IC50 in the assay filed under Rattus norvegicus [2] (setting [4]) came out at 7350 nM. Consider `CCCCC1=CC(=O)c2occc2C1=O`, for which, in the assay listed under Rattus norvegicus [2] (setting [4]), the IC50 was 2050 nM. As for `CCc1c(CC)c(OC)c2c(C)cccc2c1OC(C)=O`, in assay [3], the inhibition came to 40.6%. Also, the IC50 in the assay filed under Rattus norvegicus [2] (setting [4]) was found to be 830 nM.

Turning to `CCOC(=O)c1c(CC)c(OC(C)=O)c2ccccc2c1OC`, the IC50 in the assay filed under Rattus norvegicus [2] (setting [4]) worked out at 1160 nM. Still for that read-out and setting: under `COc1c(C)c(-c2ccccc2)c(O)c2ccoc12` stands 1250 nM. Consider `CCCCc1cc(OC)c2c(C)cccc2c1OC(C)=O`, for which the inhibition in assay [3] stood at 31.8%. In addition, in the assay filed under Rattus norvegicus [2] (setting [4]), the IC50 turned out to be 620 nM. In the same order, the values of `CCc1c(CC)c(OC(C)=O)c2c(C)c(C)c(C)c(C)c2c1OC` are -4.9% and 37300 nM. Take `CCCCc1cc(OC)c2sccc2c1OC(C)=O`: the IC50 in the assay listed under Rattus norvegicus [2] (setting [4]) came to 460 nM. On the same count and under the same terms, under `CCCCc1c(C)c(OC)c2ccccc2c1OC(C)=O` stands 200 nM. On the same count and under the same terms, then `CCCc1c(CCC)c(OC(C)=O)c2ccccc2c1OC`, with 1430 nM.

As to `CCOc1c(C(C)O)c(OC)c2ccccc2c1OC` (stereo unspecified), the IC50 in the assay listed under Rattus norvegicus [2] (setting [4]) worked out at 86000 nM.

Regarding `CCCCc1c(CC)c(OC)c2ccccc2c1OC(C)=O`, the IC50 in the assay listed under Rattus norvegicus [2] (setting [4]) stood at 990 nM. On the same count and under the same terms, under `CCCCc1c(CCCC)c(OC)c2occc2c1O` stands 1150 nM; under `CCCCC1=CC(=O)c2sccc2C1=O`, 23500 nM.

For the compound `CCCCc1c(C)c(OC)c2c(ccn2C)c1OC(C)=O`, in the assay filed under Rattus norvegicus [2] (setting [4]), the IC50 stood at 760 nM.

`COc1cc(-c2ccccc2)c(O)c2ccoc12`: the IC50 in the assay listed under Rattus norvegicus [2] (setting [4]) came to 2200 nM.

On to `CCCCc1cc(OC)c2ccccc2c1O`, for which, in the assay filed under Rattus norvegicus [2] (setting [4]), the IC50 turned out to be 1470 nM. In the case of `CCCCc1cc(OC)c2ccccc2c1OC(C)=O` [BUNAPROLAST], in assay [3], the inhibition was 61.1%. The IC50 in the assay filed under Rattus norvegicus [2] (setting [4]) is 440 nM.

For `CCc1c(CC)c(OC(C)=O)c2c(C)c(C)cc(C)c2c1OC`, the inhibition in assay [3] worked out at 14.7%. Also, the IC50 in the assay filed under Rattus norvegicus [2] (setting [4]) is 15700 nM. Take `CCc1c(CC)c(OC(C)=O)c2ccccc2c1OC`: in assay [3], the inhibition amounted to 74.8%. The IC50 in the assay listed under Rattus norvegicus [2] (setting [4]) is 400 nM. For the compound `CCOc1c(C(C)O[Si](C)(C)C(C)(C)C)c(OC(C)=O)c2ccccc2c1OC` (stereo unspecified), the IC50 in the assay listed under Rattus norvegicus [2] (setting [4]) is 23900 nM.

On to `CCCCCc1c(C(=O)OCC)c(OC)c2ccccc2c1OC(C)=O`, for which, in the assay listed under Rattus norvegicus [2] (setting [4]), the IC50 came out at 940 nM.

Take `CCCCc1cc(OC)c2c(ccn2C)c1OC(C)=O`: the IC50 in the assay filed under Rattus norvegicus [2] (setting [4]) is 720 nM. `CCCCc1c(CCCC)c(OC(C)=O)c2ccccc2c1OC`: the inhibition in assay [3] was 29.2%. The IC50 in the assay filed under Rattus norvegicus [2] (setting [4]) is 6020 nM. With `CCc1c(CC)c(OC(C)=O)c2cc(OC)ccc2c1OC`, the IC50 in the assay filed under Rattus norvegicus [2] (setting [4]) amounted to 690 nM.

As for `CCCCc1ccc2c(OC(C)=O)c(CCCC)cc(OC)c2c1`, in assay [3], the inhibition came out at 19.2%. The half-inhibitory concentration (IC50) in the assay filed under Rattus norvegicus [2] (setting [4]) turned out to be 480 nM. In the case of `CCCCc1cc(OC)c2ccc(OC)cc2c1OC(C)=O`, the half-maximal inhibitory concentration (IC50) in the assay filed under Rattus norvegicus [2] (setting [4]) worked out at 1380 nM.

Regarding `CCCCc1cc(OC)c2sccc2c1O`, in the assay listed under Rattus norvegicus [2] (setting [4]), the IC50 came out at 1050 nM. On to `COc1c(-c2ccccc2)c(-c2ccccc2)c(O)c2ccoc12`, for which the IC50 in the assay listed under Rattus norvegicus [2] (setting [4]) came to 4390 nM. Still for that read-out and setting: under `CCc1c(CC)c(OC)c2c(ccn2C)c1OC(C)=O` stands 2030 nM; under `CCCCc1cc(OC)c2occc2c1OC(C)=O`, 110 nM; under `CCCCc1c(C)c(OC(C)=O)c2ccn(C)c2c1OC`, 760 nM.
